Key:
[1] = molecular target: T1, Bromodomain-containing protein 4 (Homo sapiens, UniProt O60885); assay: Inhibition of FAM-labeled ZBA248 binding to recombinant human N-terminal His6-tagged BRD4 bromodomain 1 (44 to 168 residues) expressed in Rosetta2 DE3 cells after 30 mins by Flourescence polarization assay; type: biochemical
[2] = Half life in Sprague-Dawley rat at 25 mg/kg, po by LC/MS method; type: ADME, organism-based; settings: in vivo
In short: (§1)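 Sprague Dawley rats were dosed iv at 5 mg/kg or orally at 25 mg/kg, with compound dissolved in 20% (v/v) PCP/70% (v/v) PBS vehicle. Blood was drawn by catheter at 0, 5, 15, 30 min and 1, 2, 4, 6, 8, 24 h and spun to plasma, which was stored at −80 °C. Plasma drug was quantified by a validated LC–MS/MS method, and parameters were derived noncompartmentally.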

[3] = Cmax in Sprague-Dawley rat at 25 mg/kg, po by LC/MS method; type: ADME, organism-based; design: dose 25 mg/kg, route oral; settings: in vivo; in short: as §1
[4] = AUC (0 to t) in Sprague-Dawley rat at 25 mg/kg, po by LC/MS method; type: ADME, organism-based; settings: in vivo; in short: as §1
Mus musculus [5] = assay: Clearance in SCID mouse at 5 mg/kg, iv by LC/MS method; type: ADME, organism-based; settings: in vivo
[6] = Half life in Sprague-Dawley rat liver microsomes at 1 uM by LC/MS method; type: ADME, microsome
[7] = Aqueous solubility of the compound in 5% DMSO/10% cremophor/85% saline; type: physicochemical; settings: buffer
[8] = molecular target: Bromodomain-containing protein 2 (Homo sapiens, UniProt P25440); assay: Binding affinity to human partial length BRD2 bromodomain 1/2 isoform 1 (K71 to D455 residues) by BROMOscan assay
[9] = molecular target: T2, Bromodomain-containing protein 3 (Homo sapiens, UniProt Q15059); assay: Binding affinity to human partial length BRD3 bromodomain 2 (G306 to P416 residues) expressed in bacterial expression system by BROMOscan assay
T2 sequence (Q15059 whole entry, the tested form may be a part): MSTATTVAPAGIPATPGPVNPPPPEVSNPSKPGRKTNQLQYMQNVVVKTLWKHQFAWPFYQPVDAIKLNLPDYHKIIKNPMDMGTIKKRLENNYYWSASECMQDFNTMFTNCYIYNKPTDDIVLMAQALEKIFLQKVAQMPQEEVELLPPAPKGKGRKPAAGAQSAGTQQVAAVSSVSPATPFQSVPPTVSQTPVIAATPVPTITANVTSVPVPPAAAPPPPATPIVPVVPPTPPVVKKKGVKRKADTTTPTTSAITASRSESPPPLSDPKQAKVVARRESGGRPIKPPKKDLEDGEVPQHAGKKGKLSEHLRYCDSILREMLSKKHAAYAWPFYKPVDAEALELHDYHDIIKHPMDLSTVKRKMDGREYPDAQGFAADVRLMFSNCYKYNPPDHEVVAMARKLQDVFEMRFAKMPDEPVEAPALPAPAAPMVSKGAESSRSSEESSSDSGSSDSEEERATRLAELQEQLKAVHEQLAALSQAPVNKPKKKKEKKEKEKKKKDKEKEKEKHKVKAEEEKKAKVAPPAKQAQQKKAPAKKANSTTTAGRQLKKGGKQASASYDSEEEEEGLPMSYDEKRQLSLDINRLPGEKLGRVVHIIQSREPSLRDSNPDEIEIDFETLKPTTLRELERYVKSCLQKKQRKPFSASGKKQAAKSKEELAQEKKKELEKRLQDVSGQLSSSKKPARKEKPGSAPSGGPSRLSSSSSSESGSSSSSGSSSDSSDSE

[10] = molecular target: T2, Bromodomain-containing protein 3; assay: Binding affinity to human partial length BRD3 bromodomain 1/2 (P24 to P416 residues) expressed in bacterial expression system by BROMOscan assay
[11] = molecular target: T1, Bromodomain-containing protein 4; assay: Binding affinity to human partial length BRD4 bromodomain 2 long isoform (K333 to E460 residues) expressed in bacterial expression system by BROMOscan assay
[12] = molecular target: T1, Bromodomain-containing protein 4; assay: Binding affinity to human partial length BRD4 bromodomain 1/2 long isoform (N44 to E460 residues) expressed in bacterial expression system by BROMOscan assay
[13] = molecular target: T3, Bromodomain testis-specific protein (Homo sapiens, UniProt Q58F21); assay: Binding affinity to human partial length BRDT bromodomain 1 isoform b (N21 to E137 residues) expressed in bacterial expression system by BROMOscan assay
[14] = molecular target: T3, Bromodomain testis-specific protein; assay: Binding affinity to human partial length BRDT bromodomain 2 isoform b (K250 to E382 residues) expressed in bacterial expression system by BROMOscan assay
[15] = molecular target: T3, Bromodomain testis-specific protein; assay: Binding affinity to human partial length BRDT bromodomain 1/2 isoform b (K250 to E382 residues) expressed in bacterial expression system by BROMOscan assay
[16] = molecular target: Histone acetyltransferase p300 (Homo sapiens, UniProt Q09472); assay: Binding affinity to human partial length EP300 (A1040 to G1161 residues) expressed in bacterial expression system by BROMOscan assay
[17] = molecular target: ATPase family AAA domain-containing protein 2B (Homo sapiens, UniProt Q9ULI0); assay: Binding affinity to human partial length ATAD2B (Q955 to R1082 residues) expressed in bacterial expression system by BROMOscan assay
ATPase family AAA domain-containing protein 2B, sequence (Q9ULI0 whole entry, the tested form may be a part): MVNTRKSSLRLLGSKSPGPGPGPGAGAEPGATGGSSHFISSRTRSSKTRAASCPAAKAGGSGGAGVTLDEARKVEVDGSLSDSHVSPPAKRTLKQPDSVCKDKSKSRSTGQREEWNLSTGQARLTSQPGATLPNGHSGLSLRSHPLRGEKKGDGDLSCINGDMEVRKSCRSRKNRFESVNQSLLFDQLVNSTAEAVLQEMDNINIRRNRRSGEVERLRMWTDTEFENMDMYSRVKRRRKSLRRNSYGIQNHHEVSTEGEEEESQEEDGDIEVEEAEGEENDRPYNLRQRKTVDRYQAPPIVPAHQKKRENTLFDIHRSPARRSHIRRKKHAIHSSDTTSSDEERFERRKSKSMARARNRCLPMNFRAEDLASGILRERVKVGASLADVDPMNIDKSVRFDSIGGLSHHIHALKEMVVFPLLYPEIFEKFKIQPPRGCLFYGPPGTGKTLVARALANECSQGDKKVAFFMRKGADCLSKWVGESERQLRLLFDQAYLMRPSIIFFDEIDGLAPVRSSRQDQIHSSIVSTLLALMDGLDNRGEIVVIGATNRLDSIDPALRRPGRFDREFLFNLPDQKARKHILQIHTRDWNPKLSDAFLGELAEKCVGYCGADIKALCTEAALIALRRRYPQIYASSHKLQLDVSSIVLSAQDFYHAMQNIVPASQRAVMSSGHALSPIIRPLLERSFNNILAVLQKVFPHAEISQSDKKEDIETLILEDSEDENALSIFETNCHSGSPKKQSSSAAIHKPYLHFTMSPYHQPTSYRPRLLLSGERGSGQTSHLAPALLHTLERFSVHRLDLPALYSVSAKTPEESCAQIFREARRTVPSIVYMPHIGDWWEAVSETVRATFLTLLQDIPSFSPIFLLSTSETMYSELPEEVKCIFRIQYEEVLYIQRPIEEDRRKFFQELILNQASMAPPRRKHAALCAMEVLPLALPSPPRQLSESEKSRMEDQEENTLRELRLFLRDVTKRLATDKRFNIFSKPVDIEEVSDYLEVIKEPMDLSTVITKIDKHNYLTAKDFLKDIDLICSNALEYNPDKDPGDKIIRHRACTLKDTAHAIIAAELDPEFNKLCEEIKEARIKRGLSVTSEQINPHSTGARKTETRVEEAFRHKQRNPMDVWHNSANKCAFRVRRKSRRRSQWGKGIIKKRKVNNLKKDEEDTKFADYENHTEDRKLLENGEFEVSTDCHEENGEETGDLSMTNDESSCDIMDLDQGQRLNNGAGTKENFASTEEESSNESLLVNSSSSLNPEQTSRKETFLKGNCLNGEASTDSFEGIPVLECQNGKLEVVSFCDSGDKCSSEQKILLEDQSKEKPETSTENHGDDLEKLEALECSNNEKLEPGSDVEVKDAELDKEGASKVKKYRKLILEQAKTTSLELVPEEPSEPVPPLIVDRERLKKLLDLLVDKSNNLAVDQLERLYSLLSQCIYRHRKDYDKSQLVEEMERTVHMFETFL

[18] = molecular target: Bromodomain-containing protein 1 (Homo sapiens, UniProt O95696); assay: Binding affinity to human partial length BRD1 (E556 to A688 residues) expressed in bacterial expression system by BROMOscan assay
[19] = molecular target: Bromodomain-containing protein 8 (Homo sapiens, UniProt Q9H0E9); assay: Binding affinity to human partial length BRD8 bromodomain 1 (S700 to F854 residues) expressed in mammalian expression system by BROMOscan assay
Peregrin = Peregrin (Homo sapiens, UniProt P55201); assay: Binding affinity to human partial length BRPF1 (E627 to G740 residues) expressed in bacterial expression system by BROMOscan assay
[20] = molecular target: Nucleosome-remodeling factor subunit BPTF (Homo sapiens, UniProt Q12830); assay: Binding affinity to human partial length FALZ (S2791 to H2911 residues) expressed in bacterial expression system by BROMOscan assay
[21] = molecular target: Histone acetyltransferase KAT2A (Homo sapiens, UniProt Q92830); assay: Binding affinity to human partial length GCN5L2 (E726 to K837 residues) expressed in bacterial expression system by BROMOscan assay
Protein polybromo-1 = Protein polybromo-1 (Homo sapiens, UniProt Q86U86); assay: Binding affinity to human partial length PBRM1 bromodomain 2 (S178 to E291 residues) expressed in bacterial expression system by BROMOscan assay
[22] = molecular target: Histone acetyltransferase KAT2B (Homo sapiens, UniProt Q92831); assay: Binding affinity to human partial length PCAF (G715 to D831 residues) expressed in bacterial expression system by BROMOscan assay
[23] = molecular target: Transcription initiation factor TFIID subunit 1 (Homo sapiens, UniProt P21675); assay: Binding affinity to human partial length TAF1 bromodomain 2 (D1521 to D1656 residues) expressed in bacterial expression system by BROMOscan assay
[24] = molecular target: Bromodomain and WD repeat-containing protein 1 (Homo sapiens, UniProt Q9NSI6); assay: Binding affinity to human partial length WDR9 bromodomain 2 (A1310 to E1430 residues) expressed in bacterial expression system by BROMOscan assay
Bromodomain and WD repeat-containing protein 1, sequence (Q9NSI6 whole entry, the tested form may be a part): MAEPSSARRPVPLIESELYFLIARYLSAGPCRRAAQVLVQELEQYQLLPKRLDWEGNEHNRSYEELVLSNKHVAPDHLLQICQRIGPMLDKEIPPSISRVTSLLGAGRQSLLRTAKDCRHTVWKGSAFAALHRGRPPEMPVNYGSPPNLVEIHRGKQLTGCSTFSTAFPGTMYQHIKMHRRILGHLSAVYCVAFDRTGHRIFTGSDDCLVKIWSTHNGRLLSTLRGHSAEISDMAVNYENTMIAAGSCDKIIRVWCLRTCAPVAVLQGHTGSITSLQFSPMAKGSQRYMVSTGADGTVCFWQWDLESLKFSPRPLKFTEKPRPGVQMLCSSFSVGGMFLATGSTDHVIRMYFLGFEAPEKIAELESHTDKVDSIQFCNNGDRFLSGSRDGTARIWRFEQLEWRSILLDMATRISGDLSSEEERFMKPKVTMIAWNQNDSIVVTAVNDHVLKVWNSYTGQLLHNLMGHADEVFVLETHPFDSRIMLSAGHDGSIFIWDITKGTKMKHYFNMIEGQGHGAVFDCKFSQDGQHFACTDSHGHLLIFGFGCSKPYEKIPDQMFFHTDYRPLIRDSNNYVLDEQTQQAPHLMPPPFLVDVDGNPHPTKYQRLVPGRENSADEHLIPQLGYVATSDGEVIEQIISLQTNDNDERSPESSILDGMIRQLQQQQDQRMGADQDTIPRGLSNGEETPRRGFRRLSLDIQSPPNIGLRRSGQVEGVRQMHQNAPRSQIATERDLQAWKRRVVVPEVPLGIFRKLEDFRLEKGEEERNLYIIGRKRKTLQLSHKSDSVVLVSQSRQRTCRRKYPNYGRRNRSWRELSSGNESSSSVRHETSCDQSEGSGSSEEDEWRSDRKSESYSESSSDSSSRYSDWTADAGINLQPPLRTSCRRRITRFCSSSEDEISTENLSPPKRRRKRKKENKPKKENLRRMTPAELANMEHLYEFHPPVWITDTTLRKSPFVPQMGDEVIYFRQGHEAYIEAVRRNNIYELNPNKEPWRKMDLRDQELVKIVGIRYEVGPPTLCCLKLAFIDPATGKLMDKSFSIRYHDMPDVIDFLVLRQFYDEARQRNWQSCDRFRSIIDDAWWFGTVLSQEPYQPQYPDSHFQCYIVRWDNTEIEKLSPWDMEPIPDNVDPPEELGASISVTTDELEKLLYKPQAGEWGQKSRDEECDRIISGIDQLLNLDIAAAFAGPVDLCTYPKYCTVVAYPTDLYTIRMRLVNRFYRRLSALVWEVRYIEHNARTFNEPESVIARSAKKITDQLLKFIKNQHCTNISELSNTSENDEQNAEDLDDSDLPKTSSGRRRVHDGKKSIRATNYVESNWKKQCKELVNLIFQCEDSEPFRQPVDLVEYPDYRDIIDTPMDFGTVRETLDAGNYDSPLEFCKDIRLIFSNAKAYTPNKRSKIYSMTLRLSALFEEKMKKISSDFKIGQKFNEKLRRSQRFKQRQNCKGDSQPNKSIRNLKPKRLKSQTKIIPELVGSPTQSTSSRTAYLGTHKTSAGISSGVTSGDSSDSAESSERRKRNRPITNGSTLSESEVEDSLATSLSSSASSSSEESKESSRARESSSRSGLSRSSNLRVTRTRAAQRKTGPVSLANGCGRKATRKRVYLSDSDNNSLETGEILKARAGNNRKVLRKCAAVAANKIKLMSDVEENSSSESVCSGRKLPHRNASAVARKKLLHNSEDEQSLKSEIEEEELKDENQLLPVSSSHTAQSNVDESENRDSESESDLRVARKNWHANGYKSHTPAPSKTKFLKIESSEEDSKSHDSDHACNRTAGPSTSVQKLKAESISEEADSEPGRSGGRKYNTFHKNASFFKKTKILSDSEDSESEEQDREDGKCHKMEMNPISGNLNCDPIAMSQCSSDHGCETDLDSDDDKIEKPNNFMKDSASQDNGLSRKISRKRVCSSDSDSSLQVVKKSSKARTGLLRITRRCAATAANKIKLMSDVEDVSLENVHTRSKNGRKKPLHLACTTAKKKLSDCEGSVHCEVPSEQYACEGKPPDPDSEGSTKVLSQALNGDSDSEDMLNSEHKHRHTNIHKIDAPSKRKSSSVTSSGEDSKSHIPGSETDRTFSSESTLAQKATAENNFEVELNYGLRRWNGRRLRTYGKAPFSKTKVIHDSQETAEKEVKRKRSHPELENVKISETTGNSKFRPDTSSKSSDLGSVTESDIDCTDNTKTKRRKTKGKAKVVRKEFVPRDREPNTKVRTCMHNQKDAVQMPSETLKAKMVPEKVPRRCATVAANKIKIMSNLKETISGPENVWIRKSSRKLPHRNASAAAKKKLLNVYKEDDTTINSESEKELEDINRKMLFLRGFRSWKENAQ

[25] = molecular target: Bromodomain adjacent to zinc finger domain protein 2A (Homo sapiens, UniProt Q9UIF9); assay: Binding affinity to human partial length BAZ2A (M1792 to L1905 residues) expressed in bacterial expression system by BROMOscan assay
MV4-11 [26] = assay: Antitumor activity against human MV4-11 cells xenografted in SCID mouse assessed as tumor growth inhibition at 50 mg/kg, po qd measured 2 to 3 times weekly during treatment and once weekly post dose; type: functional; settings: MV4-11, po, read-out: TGI
In short: (§2)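 At ~100 mm3, mice were randomized to treatment or vehicle control. Tumors were measured by electronic calipers. Animals were checked daily for signs of toxicity and weighed 2–3 times weekly on treatment, then at least weekly afterwards.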

Mus musculus [27] = assay: Toxicity in SCID mouse implanted with human MV-411 cells assessed as weight loss at 50 mg/kg, po qd measured 2 to 3 times weekly during treatment and weekly post dose; type: organism-based; settings: in vivo; in short: as §2
Mus musculus [28] = assay: Toxicity in SCID mouse implanted with human MDA-MB-231 cells at 40 mg/kg, po qd measured 2 to 3 times weekly during treatment and weekly post dose; type: organism-based; settings: in vivo; in short: as §2
MV4-11 [29] = assay: Induction of apoptosis in human MV4-11 cells assessed as upregulation of cleaved PARP protein level after 24 hrs by Western blot method; type: functional, cell-based
In short: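 MV4;11 cells were exposed to compound for 24 h and lysed in RIPA buffer with protease inhibitors. Lysates were separated on 4–20% SDS-PAGE, blotted to PVDF and probed for PARP, cleaved PARP and p21, with β-actin as loading control.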

- IC50 [1]: 28.2 nM
- Ki [1]: 8.2 nM
- half-life [2]: 2.9 h
- Cmax [3]: 7330 ng/mL
- AUC(0-t) [4]: 29500 ng·h/mL
- CL (Mus musculus [5]): 22.7 mL/min/kg
- t1/2 [6]: > 1 h
- solubility [7]: Soluble
- Kd [8]: 1.1 nM
- Kd [9]: 0.69 nM
- Kd [10]: 0.73 nM
- Kd [11]: 2 nM
- Kd [12]: 1.8 nM
- Kd [13]: 15 nM
- Kd [14]: 5.5 nM
- Kd [15]: 9.7 nM
- Kd [16]: 550 nM
- Kd [17]: > 4000 nM
- Kd [18]: > 4000 nM
- Kd [19]: > 4000 nM
- Kd (Peregrin): > 4000 nM
- Kd [20]: > 4000 nM
- Kd [21]: > 4000 nM
- Kd (Protein polybromo-1): > 4000 nM
- Kd [22]: > 4000 nM
- Kd [23]: > 4000 nM
- Kd [24]: > 4000 nM
- Kd [25]: > 4000 nM
SMILES: COc1cc2c(cc1-c1c(C)noc1C)[nH]c1nc(C)nc(-c3ccnc4ccccc34)c12
- inhibition in vivo at 50 mg/kg (MV4-11 [26]): > 80%
- Activity (Mus musculus [27]): Non-Toxic
- Activity (Mus musculus [28]): Non-Toxic
- Activity (MV4-11 [29]): Dose-dependent effect

— ChEMBL document CHEMBL4184143 (J Med Chem, 2017)
